Assay results as given in ChEMBL document CHEMBL1128194, “A new series of pyridinone derivatives as potent non-nucleoside human immunodeficiency virus type 1 specific reverse transcriptase inhibitors” (J Med Chem, 1995).

Tests used:
[1] = system: CEM-SS; test: The compound was tested for inhibition of nevirapine HIV-1 resistant strain; type: functional, cell-based; settings: Homo sapiens
Procedure, shortened: (§1)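 Cells infected with 100 TCID50 virus for 30 min. Unbound virus removed by two washes, then cells cultured 5 days with a range of compound concentrations. Virus production read as particle-associated RT activity in the culture supernatant. IC50 taken from a computer-generated median effect plot of the dose–effect data.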

[2] = system: Human immunodeficiency virus 1; test: Inhibition of wild type HIV-1-IIIB strain replication in CEM-SS cells; type: functional, organism-based; settings: Human immunodeficiency virus 1, CEM-SS
Procedure, shortened: (§2)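 Cells were infected with 100 TCID50 for 30 min and washed twice to remove unbound virus. They were then cultured 5 days with a range of compound concentrations. Virus production was quantified as particle-associated RT activity in the supernatant. IC50 was derived from a computer-generated median-effect plot of dose–effect data.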

[3] = system: CEM-SS; test: The compound was tested for cytotoxicity against nevirapine HIV-1 resistant strain infected CEMSS cells; type: functional; settings: Homo sapiens
[4] = system: CEM-SS; test: Cytotoxicity against wild type HIV-1-IIIB strain infected CEMSS cells.; type: functional; settings: Homo sapiens
Procedure, shortened: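 Uninfected cells were incubated with compound for 5 days. Viability was read by MTT reduction to formazan at OD540. CC50 is the concentration that halves OD540, taken from a median-effect computer analysis.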

[5] = Specific index of IC50 and CC50 on HIV-1 Nevirapine resistant strain; type: functional
[6] = system: CEM-SS; test: Specific index of IC50 and CC50 on HIV-1 IIIB wild type; type: functional
[7] = molecular target: Human immunodeficiency virus type 1 reverse transcriptase (Human immunodeficiency virus 1, UniProt Q72547); test: Inhibition of HIV-1 reverse transcriptase (RT)
Procedure, shortened: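 Recombinant HIV-1 RT (20–50 nM) was expressed in yeast. Assays ran 10 min at 37 °C in 50 mM Tris-HCl pH 8.0 with 5 mM MgCl2, 4 mM DTT, 80 mM KCl and BSA. Template-primer was poly(C)-oligo(dG) (5:1, 0.48 A260/mL), with 2 μM dGTP plus [3H]dGTP. Product was precipitated with cold TCA/pyrophosphate, filtered and scintillation counted. Compounds were in DMSO, with matched DMSO controls.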

[8] = system: CEM-SS; test: The compound was tested for inhibition of Nevirapine resistant HIV-1 (N119) cells; type: functional, cell-based; settings: Homo sapiens; procedure, shortened: as §1
[9] = system: CEM-SS; test: The compound was tested for inhibition of wild type HIV-1-IIIB strain; type: functional, cell-based; settings: Homo sapiens; procedure, shortened: as §2

SMILES	IC50 [1]	IC50 [2]	CC50 [3]	CC50 [4]	Specific index [5]	Specific index [6]	IC50 [7]	IC50 [8]	IC50 [9]
CCc1c(C)nc(O)c(NC(C)=O)c1Sc1cc(C)cc(C)c1	4.3 µM	0.05 µM	> 100 µM	80 µM	> 23	1600			
CC(=O)Nc1c(O)ncc(C)c1Sc1cc(C)cc(C)c1	> 100 µM	0.067 µM		> 100 µM		>1492	> 4 µM		
Cc1cnc(O)c([N+](=O)[O-])c1Sc1nc2ccccc2o1		5.5 µM		16 µM		>2			
CCOC(=O)Nc1c(O)ncc(C)c1Sc1cc(C)cc(C)c1		7.5 µM		> 100 µM		>13			
CCc1cnc(O)c([N+](=O)[O-])c1Sc1cc(C)cc(C)c1	6.7 µM	~0.09 µM		> 10 µM	> 1	>111			
Cc1cnc(O)c([N+](=O)[O-])c1Sc1nc2ccccc2[nH]1		43.5 µM		54.5 µM		>1			
Cc1c(Sc2ccccc2)n(COCc2ccccc2)c(=O)[nH]c1=O							0.4 µM		
Cc1cc(C)cc(Sc2c(C)cnc(O)c2N)c1	> 10 µM	0.01 µM		> 10 µM		>1000	0.1 µM		
CCc1c(C)nc(O)c([N+](=O)[O-])c1Sc1cc(C)cc(C)c1	0.26 µM	~0.006 µM		> 10 µM	> 38	>1666			
CCOC(=O)c1c(Sc2cc(C)cc(C)c2)c(CC)c(C)[nH]c1=O							0.6 µM		
CCc1cnc(O)c(N)c1Sc1cc(C)cc(C)c1	6.7 µM	0.01 µM		> 10 µM	> 1	>1000			
Cc1cc(C)cc(Sc2c(C)cnc(O)c2[N+](=O)[O-])c1		0.12 µM		> 10 µM		>83	> 10 µM	> 10 µM	
CCOC(=O)c1c(O)nc(C)c(CC)c1Sc1cc(C)cc(C)c1	2.2 µM	0.003 µM		> 10 µM	> 4.5	>3333			
Cc1cc(O)nc(Sc2c(C)cnc(O)c2[N+](=O)[O-])n1		> 100 µM		> 100 µM					
CCCCCCC(=O)Nc1c(O)ncc(C)c1Sc1cc(C)cc(C)c1				> 10 µM					> 10 µM
Cc1cc(C)cc(Sc2c(C)cnc(O)c2NC(=O)Cc2ccccc2)c1		> 10 µM		> 10 µM					
CCC(=O)Nc1c(O)ncc(C)c1Sc1cc(C)cc(C)c1		41.4 µM		> 100 µM		>2	> 4 µM		
Cc1cc(C)cc(Sc2c(C)cnc(O)c2NC=O)c1		6.6 µM		> 100 µM		>15			
Cc1cc(C)cc(Nc2c(C)cnc(O)c2[N+](=O)[O-])c1		45 µM		> 100 µM		>2			

SMILES	IC50 [1]	IC50 [2]	CC50 [3]	CC50 [4]	Specific index [5]	Specific index [6]	IC50 [7]	IC50 [8]	IC50 [9]
Cc1cnc(O)c(N)c1Sc1nc2ccccc2o1		8 µM		7.5 µM					
Cc1cc(C)cc(Sc2c([N+](=O)[O-])c(O)nc3ccccc23)c1	> 10 µM	3.8 µM		> 100 µM		>26			
CCc1c(Sc2cc(C)cc(C)c2)cc(O)nc1C		0.5 µM		> 10 µM		>20	0.4 µM		
Cc1cc(C)nc(Sc2c(C)cnc(O)c2[N+](=O)[O-])n1		17.5 µM		19.5 µM		>1			
Cc1cc(C)cc(Sc2c(N)c(O)nc3ccccc23)c1	6.6 µM	0.25 µM	8.2 µM	> 9 µM	> 1.5	>36			
Cc1cnc(O)c([N+](=O)[O-])c1Sc1nc2ccccc2s1		14.5 µM		13.5 µM					
Cc1cnc(O)c([N+](=O)[O-])c1SC1=NCCS1		17 µM		21.5 µM		>1			
CCc1c(C)nc(O)c(N)c1Sc1cc(C)cc(C)c1	2.1 µM	0.014 µM		> 10 µM	> 4	>714	0.015 µM		
Cc1cnc(O)c([N+](=O)[O-])c1Sc1nccn1C		56 µM		68.5 µM		>1			
CC(C)=CCN1Cc2cc(Cl)cc3[nH]c(=S)n(c23)C[C@@H]1C		> 10 µM		> 10 µM					
Cc1cnc(O)c([N+](=O)[O-])c1Sc1ccccc1		> 10 µM		> 10 µM					
Cc1cnc(O)c([N+](=O)[O-])c1Sc1ccccn1		18 µM		28.5 µM		>1			
Cc1cccc(Sc2c(C)c[nH]c(=O)c2N)c1							> 4 µM		
CCc1c(C)[nH]c(=O)c([N+](=O)[O-])c1Sc1cc(C)cc(C)c1							0.03 µM		
Cc1cccc(Sc2c(C)cnc(O)c2N)c1	41.5 µM	1.4 µM	78 µM	78 µM	> 1	>55			
Cc1cccc(Sc2c(C)cnc(O)c2[N+](=O)[O-])c1				> 10 µM			> 10 µM		
Cc1c(Sc2ccccc2)n(COCCO)c(=O)[nH]c1=O [HEPT]							> 6 µM		
Cc1cn([C@H]2C[C@H](N=[N+]=[N-])[C@@H](CO)O2)c(=O)[nH]c1=O [ZIDOVUDINE]				> 100 µM					
